Sampled rows, rich in hits. Any-hit rate of the full collection: about 3.5%.
RGS4 inh = inhibitors of human RGS4; P49798; HEK293 M3R/RGS4 inducible, Fluo-4 calcium flux; active compounds read high; triggered by carbachol at its EC20; B-score at 10 µM; actives 0.45% (n = 310,000); AID 463165;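 active = B-score, a plate-corrected calcium signal, over three deviations above library mean, with baseline fluorescence within five deviations of library mean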;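 also: RGS4 expression induced by doxycycline in cells with stable M3 receptor; B-score is computed from the integrated fluorescence ratio over baseline after carbachol; higher B-score means a larger calcium signal and so more RGS4 inhibition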
Target sequence (P49798 whole entry, looked up): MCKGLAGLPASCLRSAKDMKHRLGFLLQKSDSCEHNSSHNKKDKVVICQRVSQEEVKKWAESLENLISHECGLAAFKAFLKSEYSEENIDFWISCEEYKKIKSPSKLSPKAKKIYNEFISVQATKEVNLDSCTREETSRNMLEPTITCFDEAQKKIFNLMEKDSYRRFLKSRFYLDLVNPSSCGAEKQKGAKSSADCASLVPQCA
MrgX1 agonist = activates human MrgX1 receptor signaling. Q96LB2. B-score at 10 µM. MrgX1-HEK293 cells, Fluo-4 calcium fluorescence, agonist mode; active compounds read high. AID 588627. actives 0.44% (n = 310,000);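 active = calcium response B-score plate-corrected fluorescence ratio at least 3 library SD, with starting fluorescence B-score inside 5 SD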
Target sequence (Q96LB2 whole entry, looked up): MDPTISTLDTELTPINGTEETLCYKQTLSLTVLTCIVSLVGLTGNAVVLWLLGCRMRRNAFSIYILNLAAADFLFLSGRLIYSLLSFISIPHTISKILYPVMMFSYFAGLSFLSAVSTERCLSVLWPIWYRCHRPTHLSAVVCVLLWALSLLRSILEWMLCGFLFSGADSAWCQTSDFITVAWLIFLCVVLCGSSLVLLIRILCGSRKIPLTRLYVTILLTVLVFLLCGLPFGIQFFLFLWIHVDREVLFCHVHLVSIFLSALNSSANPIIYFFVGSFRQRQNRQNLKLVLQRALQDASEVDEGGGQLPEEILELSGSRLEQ
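Assay system: stable human MrgX1 HEK293 cell line. Quantity: 15,000 cells per well. Schedule: cells plated overnight, dye loaded 0.5 h 37 °C, 0.5 h room temperature. Detection: Fluo-4 NW calcium-flux fluorescence, kinetic read. Read-out basis: peak-minus-minimum fluorescence over baseline, converted to B scores. Control set: positive and negative control wells on each plate.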
RGS4 act = potentiators or activators of RGS4; HEK293 M3R/inducible RGS4, carbachol calcium flux Fluo4; active compounds read low; B-score at 10 µM; actives 0.92% (n = 310,000); AID 463111;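 active = B-score of the integrated calcium signal more than 4 SD below the library mean, with starting fluorescence not abnormally high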;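 also: negative B-score means reduced calcium response which marks RGS4 activation or potentiation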
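Material: Inducible-RGS4 HEK293 cells carrying M3 receptor; also added: carbachol at ECmax as muscarinic agonist stimulus; incubation: compound preincubation 20 min at room temperature before agonist; signal: Fluo4-AM (2 µM) calcium-flux fluorescence, kinetic read; measure: integrated calcium ratio converted to B score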
MrgX1 antagonist = blocks BAM8-22 activation of human MrgX1 receptor. B-score at 10 µM. Q96LB2. actives 1.3% (n = 310,000). MRGX1-HEK293 calcium flux, Fluo-4, BAM8-22 antagonism; active compounds read low;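 active = calcium-response B-score plate-corrected more than 3 library SD below zero, starting fluorescence within 5 deviations, no agonist response on first addition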;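 also: peak minus trough fluorescence over baseline after final BAM8-22 challenge near maximal dose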
MrgX1 PAM = allosterically activates human MrgX1 receptor signaling; Q96LB2; AID 588675; B-score at 10 µM; actives 0.63% (n = 310,000); MrgX1-HEK293, Fluo-4 calcium flux, FDSS; active compounds read high;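 active = plate-corrected calcium response at least 3 library SD above typical, normal starting fluorescence, not activating the receptor alone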;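 also: compound read alongside a low EC10 to EC30 dose of BAM8-22 agonist; peak minus trough fluorescence over baseline measured at the second addition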
RGS4 block valid = validation of RGS4 inhibitors; HEK293 M3R/RGS4, carbachol calcium Fluo-4 fluorescence; carbachol added at its EC20; 0 = buffer wells, 100 = carbachol control; AID 492999; actives 65% (n = 1,700); shares compounds with RGS4 inh; calcium response, % at 10 µM;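 active = duplicate-averaged calcium response above the buffer-only control mean plus 5 SD of those controls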;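 also: integrated fluorescence ratio F max minus min over baseline F0; higher response in RGS4-induced cells means RGS4 inhibition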
RGS4 uninduced = counter-screen for RGS4 inhibitors: effect in non-induced cells; shares compounds with RGS4 inh; HEK293 M3R non-induced, carbachol calcium Fluo-4; submaximal (EC20) carbachol stimulus; buffer wells 0%, carbachol control wells 100%; activity (percent), % at 10 µM; actives 20% (n = 1,900); call rule not given here;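 also: RGS4 induction absent so cells express M3R without RGS4; higher means more calcium signal and flags a non-specific hit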
M3R basal Ca ctr = second counter-screen for RGS4 inhibitors: non-induced cells without carbachol | HEK293 M3R/RGS4 non-induced, Fluo-4 calcium, no carbachol; normalised: buffer wells 0%, carbachol wells 100% | shares compounds with RGS4 inh | calcium response (agonist-mode artifact), % at 10 µM | actives 22% (n = 1,900) | AID 493001;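 active = duplicate-averaged calcium rise in uninduced cells above buffer wells' mean plus 5 SD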
MrgX1 ag confirm = confirmation of human MrgX1 receptor agonists; MrgX1-HEK293, Fluo-4 calcium fluorescence, FDSS; activation, % at 10 µM; actives 78% (n = 600); shares compounds with MrgX1 agonist;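 active = calcium signal rise, corrected for plate position, at least 3 library SD high, with starting brightness within 5 such deviations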
MrgX1 allo conf = confirmation of human MrgX1 receptor positive allosteric modulators. actives 13% (n = 1,200). AID 602413. MrgX1-HEK293, Fluo-4 calcium fluorescence, FDSS. activation (ratio percentage), % at 10 µM. shares compounds with MrgX1 PAM;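 active = ratio at least 3 SD above the weak peptide control, stable starting fluorescence, no direct agonism earlier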;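 also: compound followed by low BAM8-22 agonist challenge near EC20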
HEK293 Ca flux = activity in parental HEK293 cells lacking MrgX1 | fluorescence ratio F(max-min)/F0 at 10 µM | actives 2% (n = 4,000) | shares compounds with MrgX1 antagonist | Fluo-4 calcium fluorescence, FDSS | AID 624111;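 active = duplicate-averaged calcium fluorescence ratio at least three times the standard deviation of buffer wells, a nonspecific response in parental cells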
HEK293 Ca counter = MrgX1 allosteric activator counter-screen hit in parental HEK293 cells | AID 624114 | shares compounds with MrgX1 antagonist | parental HEK293 calcium flux, Fluo-4 fluorescence ratio; active compounds read high | fluorescence ratio F(max-min)/F0 at 10 µM | actives 0.4% (n = 4,000);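 active = calcium fluorescence ratio, averaged over duplicates, at least 3 SD of the buffer-well ratio, meaning a nonspecific response in receptor-free cells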;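 also: untransfected parental HEK293 lacking MrgX1 used as counterscreen for MrgX1 allosteric activators; fluorescence change taken during the second addition on a kinetic imager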
HEK293 Ca cntr2 = counter-screen for MrgX1 activators: effect in parental HEK293 cells; shares compounds with MrgX1 antagonist; Fluo-4 calcium fluorescence (FDSS); active compounds read high; fluorescence ratio F(max-min)/F0 at 10 µM; actives 8.7% (n = 4,000); AID 624115;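 active = calcium fluorescence ratio at least three times the spread of buffer wells, meaning a non-specific response in parental cells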
Of the large screens only hits and unclear results are named; the others gave an inactive call (follow-up assays come after a bar, where shown).

CN1C(=O)NC(=O)/C(=C\C=C\c2ccccc2[N+](=O)[O-])C1=O	RGS4 inh 6.62 | RGS4 block valid 16.0% | RGS4 uninduced inactive | M3R basal Ca ctr 10.5%
COc1ccc(Nc2ncc(C(=O)N3CCC4(CC3)OCCO4)c3ccccc23)cc1	none (no result: RGS4 inh, RGS4 act)
Cn1cccc1/C=C1\C(=O)NC(=O)N(Cc2ccco2)C1=O	none (no result: MrgX1 agonist, MrgX1 antagonist, MrgX1 PAM)
CCOC(=O)C1CCN(C(C)C(=O)c2c[nH]c3ccccc23)CC1 (stereo not given)	none
O=C1NC(=O)N(c2ccc3c(c2)OCO3)C(=O)/C1=C/c1ccsc1	none
O=C1NC(=O)N(CCNc2ncc(C(F)(F)F)cc2Cl)C(=O)C1Cc1ccc(Cl)cc1 (stereo not given)	none
CCCN1CCc2cc(O)cc3c2[C@H]1Cc1ccc(O)c(O)c1-3	RGS4 inh 10.5, MrgX1 agonist 30.9 | RGS4 block valid 65.0% | RGS4 uninduced inactive | M3R basal Ca ctr inactive | MrgX1 ag confirm inactive | HEK293 Ca flux inactive | HEK293 Ca counter inactive | HEK293 Ca cntr2 inactive
C=C(CC1CC(O)[C@]2(C)OC3CC4OC5C[C@]6(C)O[C@]7(C)CCC8OC9C[C@]%10(C)OC%11C(C)=CC(=O)OC%11CC%10OC9C[C@@H](C)C8OC7CC6O[C@]5(C)C/C=C\C4OC3CC2O1)C(=O)O (stereo not given in full)	none | RGS4 block valid inactive | RGS4 uninduced inactive | M3R basal Ca ctr inactive
O=C1C(Cc2cnc[nH]2)NC(=S)N1c1ccccc1 (stereo not given)	none
COc1ccc(C2CC(c3c(O)n(CCc4ccccc4)c(=O)[nH]c3=O)=NN2)cc1OC (stereo not given)	RGS4 inh 8.1 | RGS4 block valid inactive | RGS4 uninduced inactive | M3R basal Ca ctr inactive
COc1ccc(OC)c(N2C(=O)NC(=O)/C(=C\c3ccc([N+](=O)[O-])s3)C2=O)c1	RGS4 inh 8.03 | RGS4 block valid 18.5% | RGS4 uninduced inactive | M3R basal Ca ctr inactive
Cc1cccc(NP(=O)(Oc2ccccc2F)Oc2ccccc2F)c1C	RGS4 inh 4.88 | RGS4 block valid inactive | RGS4 uninduced inactive | M3R basal Ca ctr inactive
COc1ccc(OC)c(N2C(=O)NC(=O)/C(=C/c3ccc([N+](=O)[O-])s3)C2=O)c1	RGS4 inh 5.8 | RGS4 block valid 15.0% | RGS4 uninduced inactive | M3R basal Ca ctr inactive
CC1(C)CN2C(c3ccc(Cl)cc3)N2C1 (stereo not given)	none
O=C1NC(=O)N(Cc2ccccc2Cl)C(=O)/C1=C/c1cccs1	none
COc1ccc(-n2c(O)c(/C=C3\C=Nc4ccc(Br)cc43)c(=O)[nH]c2=O)c(OC)c1	RGS4 inh 26.1 | RGS4 block valid 55.0% | RGS4 uninduced inactive | M3R basal Ca ctr 326.5%
CC1CCCCC1NC1CCN(C)CC1 (stereo not given)	none
O=C1/C(=C\c2cc3c(cc2Cl)OCO3)N2CCC1CC2	none
CN1C(=O)/C(=C/c2ccc(Cl)s2)C(=O)NC1=S	RGS4 inh 9.92 | RGS4 block valid 5.5% | RGS4 uninduced inactive | M3R basal Ca ctr inactive
COc1cc(/C=C/c2nc3ccccc3c(=O)n2-c2cccc(O)c2)ccc1O	none
CN(C)c1ccc(/C=C/C=C2/C(=O)NC(=O)N(c3ccccc3)C2=O)cc1	none (no result: MrgX1 agonist, MrgX1 antagonist, MrgX1 PAM)
O=c1oc2ccccc2c(O)c1C(c1ccc([N+](=O)[O-])cc1)c1c(O)c2ccccc2oc1=O	RGS4 inh 4.89 (no result: MrgX1 agonist, MrgX1 antagonist, MrgX1 PAM) | RGS4 block valid 30.5% | RGS4 uninduced inactive | M3R basal Ca ctr inactive
CN(C)c1ccc(/C=C/[N+](=O)[O-])cc1	RGS4 inh 19.2 | RGS4 block valid 54.0% | RGS4 uninduced inactive | M3R basal Ca ctr 75.5%
COc1ccc(N2C(=O)/C(=C/c3ccc(C)o3)C(=O)NC2=S)cc1	none (no result: MrgX1 agonist, MrgX1 antagonist, MrgX1 PAM) | RGS4 uninduced 33.0% | M3R basal Ca ctr 12.0%
CC(C)(O)[C@@H]1[C@H]2OC(=O)[C@@H]1[C@]1(O)C[C@H]3O[C@]34C(=O)O[C@H]2[C@]14C (tested in a mixture with another compound)	none
O=C1/C(=C\c2ccc(Cl)cc2Cl)N2CCC1CC2	RGS4 inh 7.69 | RGS4 block valid 6.5% | RGS4 uninduced inactive | M3R basal Ca ctr inactive
C=Cn1c(P(=S)(N2CCOCC2)N2CCOCC2)cc2c1CCCC2	MrgX1 agonist 66.1 | MrgX1 ag confirm inactive | HEK293 Ca flux inactive | HEK293 Ca counter inactive | HEK293 Ca cntr2 inactive
CN1C(=O)C(=Cc2coc3ccccc3c2=O)C(=O)N(C)C1=O	none
C/C(=N\NC(N)=O)c1c(O)n(C)c(=O)n(C)c1=O	none
CCCCn1c(=O)c(C(=O)NC(C)c2ccccc2)c(O)c2ccccc21 (stereo not given)	MrgX1 PAM 9.1 | MrgX1 allo conf inactive | HEK293 Ca flux inactive | HEK293 Ca counter 50 | HEK293 Ca cntr2 inactive
Cc1ccc2c(c1)N(C(C)C(=O)N1CCC3(CC1)OCCO3)C(=O)CO2 (stereo not given)	none
O=c1c2ccccc2nc(CNc2ccccc2)n1-c1ccccc1	none
N#CSCC(=O)N1c2ccccc2CCc2ccccc21	MrgX1 PAM 8.54 | MrgX1 allo conf inactive | HEK293 Ca flux inactive | HEK293 Ca counter inactive | HEK293 Ca cntr2 inactive
CC(C)CCNC(=O)c1c(N)n(Cc2ccc3c(c2)OCO3)c2nc3ccccc3nc12	none
CCCN1C2CCCC1CC(NC(C)=O)C2 (stereo not given)	MrgX1 agonist 49.9 | MrgX1 ag confirm inactive | HEK293 Ca flux inactive | HEK293 Ca counter inactive | HEK293 Ca cntr2 inactive
Cc1ccc(-c2cc(-c3ccc(C)cc3)[n+](-c3ccccc3)c(-c3ccc(C)cc3)c2)cc1	MrgX1 agonist 77.4, RGS4 act -10.7 | MrgX1 ag confirm 350.6% | HEK293 Ca flux inactive | HEK293 Ca counter inactive | HEK293 Ca cntr2 81.8

Screening data (PubChem)
